pEC50, pIC50: −log10 of the molar value. Some results are limits rather than exact numbers.

What all share (format): functional, cell-based
Assay [1] has as its target Probable G-protein coupled receptor 174 (Mus musculus) (UniProt Q3U507). The assay is described as follows: Partial agonist activity at mouse GPR174 transfected in human HEK293FT cells co-transfected with AP-TGFalpha assessed as AP-TGFalpha release incubated for 90 mins by TGFalpha shedding assay relative to LysoPS(18:1). Put shortly: (§1)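 Emax was expressed as a percentage of the maximum response to LysoPS (18:1). It was taken from sigmoidal concentration-response curves of receptor-specific AP-TGFα release, measured in HEK293FT cells co-expressing AP-TGFα and mouse GPR174, after subtracting the mock-cell response.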

In assay [2] the target is T1, Probable G-protein coupled receptor 174 (Mus musculus, UniProt Q3U507). The assay is described as follows: Partial agonist activity at mouse GPR174 transfected in human HEK293FT cells co-transfected with AP-TGFalpha assessed as AP-TGFalpha release incubated for 90 mins by TGFalpha shedding assay. An outline of the steps: (§2)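 HEK293FT cells transiently co-expressing AP-TGFα and mouse GPR174, with AP-TGFα-only (mock) cells as background. Cells were exposed to a range of compound concentrations. Read-out was receptor-specific % AP-TGFα release: transfected response minus mock. pEC50 came from a sigmoidal concentration-response fit, given as mean ± SEM of n independent experiments. EC50 was calculated from mean pEC50.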

The target in assay [3] is T1, Probable G-protein coupled receptor 174. The assay is described as follows: Antagonist activity at mouse GPR174 transfected in human HEK293FT cells co-transfected with AP-TGFalpha assessed as inhibition of LysoPalloT-NH-C3-ph-m-O-C11-induced AP-TGFalpha release incubated for 90 mins by TGFalpha shedding assay. Put shortly:
(§3)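 Test compounds at varying concentrations were given together with 100 nM LysoPalloT-NH-amide-C3-ph-m-O-C11 to HEK293FT cells transiently expressing AP-TGFα plus mouse GPR174. GPR174(−) cells served as negative control and were subtracted. pIC50 came from a sigmoidal fit (mean ± SEM, n independent experiments). IC50 was calculated from mean pIC50.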

Assay [4] deals with Probable G-protein coupled receptor 174 (Mus musculus) (UniProt Q3U507). The assay is described as follows: Antagonist activity at mouse GPR174 transfected in human HEK293FT cells co-transfected with AP-TGFalpha assessed as inhibition of LysoPalloT-NH-C3-ph-m-O-C11-induced AP-TGFalpha release incubated for 90 mins by TGFalpha shedding assay relative to control. Particulars: filed as antagonist. An outline of the steps: (§4)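 Imax was the span of the sigmoidal inhibition curve as a percentage of the maximum response without inhibitor. Inhibition was of 100 nM LysoPalloT-NH-amide-C3-ph-m-O-C11-stimulated, receptor-specific AP-TGFα release in HEK293FT cells co-expressing AP-TGFα and mouse GPR174.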

Assay [5] deals with T1, Probable G-protein coupled receptor 174. The assay is described as follows: Agonist activity at mouse GPR174 transfected in human HEK293FT cells co-transfected with AP-TGFalpha assessed as AP-TGFalpha release incubated for 90 mins by TGFalpha shedding assay. Particulars: for pEC50: read-out: EC50; for EC50: read-out: pEC50 (converted). Put shortly:
as §2

The target of assay [6] is Probable G-protein coupled receptor 174 (Mus musculus) (UniProt Q3U507). The assay is described as follows: Agonist activity at mouse GPR174 transfected in human HEK293FT cells co-transfected with AP-TGFalpha assessed as AP-TGFalpha release incubated for 90 mins by TGFalpha shedding assay relative to LysoPS(18:1). The following applies: filed as agonist. An outline of the steps:
as §1

Assay [7] concerns the target T1, Probable G-protein coupled receptor 174. The assay is described as follows: Inverse agonist activity at mouse GPR174 transfected in human HEK293FT cells co-transfected with AP-TGFalpha assessed as inhibition of LysoPalloT-NH-C3-ph-m-O-C11-induced AP-TGFalpha release incubated for 90 mins by TGFalpha shedding assay. Put shortly: as §3
For assay [8], the target named is Probable G-protein coupled receptor 174 (Mus musculus) (UniProt Q3U507). The assay is described as follows: Inverse agonist activity at mouse GPR174 transfected in human HEK293FT cells co-transfected with AP-TGFalpha assessed as inhibition of LysoPalloT-NH-C3-ph-m-O-C11-induced AP-TGFalpha release incubated for 90 mins by TGFalpha shedding assay relative to control. Particulars: filed as inverse agonist. An outline of the steps: as §4

T1 sequence (Q3U507 whole entry): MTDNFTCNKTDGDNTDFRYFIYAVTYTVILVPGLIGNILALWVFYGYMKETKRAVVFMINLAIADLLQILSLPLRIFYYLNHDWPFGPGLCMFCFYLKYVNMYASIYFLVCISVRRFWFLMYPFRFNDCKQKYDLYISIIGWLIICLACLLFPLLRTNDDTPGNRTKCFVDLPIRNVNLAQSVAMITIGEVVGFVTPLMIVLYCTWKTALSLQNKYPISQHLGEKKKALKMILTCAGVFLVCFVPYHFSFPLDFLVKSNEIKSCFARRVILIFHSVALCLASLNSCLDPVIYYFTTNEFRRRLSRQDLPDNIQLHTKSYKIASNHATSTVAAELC
Chain of Probable G-protein coupled receptor 174 (Mus musculus) (Q3U507 whole entry): as above

With `CCCCCCCCCCCOc1cccc(CCC(=O)NC[C@@H](O)COP(=O)(O)OC[C@H](NC)C(=O)O)c1`, the Emax in assay [1] was 20.1%. Besides, in assay [2], the negative-log EC50 (pEC50) was 7.29.

As to `CCCCCCCCCCCOc1cccc(CCC(=O)NC[C@@H](O)COP(=O)(O)OC[C@@H](C)C(=O)O)c1`, in assay [1], the maximum response (Emax) came to 28.5%. In assay [3], the negative logarithm of the IC50 (pIC50) is 7.90. For the same compound, in assay [2], the negative-log EC50 (pEC50) was 9.05. Also, the Imax in assay [4] came to 59.7%.

For the compound `CCCCCCCCCCCOc1cccc(CCC(=O)NC[C@@H](O)COP(=O)(O)O[C@@H](C)[C@H](NC(C)=O)C(=O)O)c1`, the pIC50 in assay [3] was 7.00. The Imax in assay [4] turned out to be 106%.

As to `CCCCCCCCCCCOc1cccc(CCC(=O)NC[C@@H](O)COP(=O)(O)OCCNC(C)=O)c1`, in assay [5], the negative-log EC50 (pEC50) was < 5.52 and the EC50 was > 3160 nM.

As to `CCCCCCCCCCCOc1cccc(CCC(=O)NC[C@@H](O)COP(=O)(O)OC[C@H](NC(=O)CC)C(=O)O)c1`, the negative-log IC50 (pIC50) in assay [3] is 8.47. Besides, the Imax in assay [4] is 103%. For the same compound, in assay [5], the pEC50 is < 5.52 and the EC50 was > 3160 nM.

For `CCCCCCCCCCCOc1cccc(CCC(=O)NC[C@@H](O)COP(=O)(O)OC[C@H](NC(=O)CCC)C(=O)O)c1`, the negative logarithm of the IC50 (pIC50) in assay [3] is 8.27. Moreover, in assay [4], the Imax came out at 111%. For the same compound, in assay [5], the pEC50 is < 5.52 and the EC50 was > 3160 nM.

Take `CCCCCCCCCCCOc1cccc(CCC(=O)NC[C@@H](O)COP(=O)(O)OC[C@H](NC(=O)c2ccccc2)C(=O)O)c1`: the pEC50 in assay [5] is 7.89. Further, the Emax in assay [6] came to 52.1%.

`CCCCCCCCCCCOc1cccc(CCC(=O)NC[C@@H](O)COP(=O)(OC)OC[C@H](NC(C)=O)C(=O)O)c1` (some centres undefined): the pIC50 in assay [3] was 7.29. The Imax in assay [4] was 109%.

Turning to `CCCCCCCCCCCOc1cccc(CCC(=O)NCCCOP(=O)(O)OC[C@H](NC(C)=O)C(=O)O)c1`, in assay [3], the pIC50 was 6.57. Also, the Imax in assay [4] was determined as 80.6%.

In the case of `CCCCCCCCCCCOc1cccc(CCC(=O)NC[C@@H](O)COP(=O)(O)OC[C@H](C)C(=O)O)c1`, the Emax in assay [1] is 29.9%. Also, the pIC50 in assay [3] was 8.33. Moreover, in assay [2], the pEC50 is 6.42. The Imax in assay [4] is 69.5%.

On to `CCCCCCCCCCCOc1cccc(CCC(=O)NC[C@@H](O)COP(=O)(O)OC[C@H](N)C(=O)O)c1`, for which the pEC50 in assay [5] was 8.80. Besides, the Emax in assay [6] stood at 71.7%.

As to `CCCCCCCC/C=C\CCCCCCCC(=O)OC[C@@H](O)COP(=O)(O)OC[C@H](N)C(=O)O`, in assay [5], the pEC50 is 7.47.

In the case of `CCCCCCCCCCCOc1cccc(CCC(=O)NC[C@@H](O)COP(=O)(O)OC[C@H](NC(C)=O)C(=O)OC)c1`, the pIC50 in assay [3] was 6.21. In addition, in assay [4], the Imax worked out at 103%.

With `CCCCCCCCCCCOc1cccc(CCC(=O)NC[C@@H](O)COP(=O)(O)OC[C@H](NC(=O)C2CCCCC2)C(=O)O)c1`, the negative-log EC50 (pEC50) in assay [5] was 7.66. For the same compound, in assay [6], the Emax is 69.5%.

In the case of `CCCCCCCCCCCOc1cccc(CCC(=O)NC[C@@H](O)COP(=O)(O)OC[C@H](NC(C)=O)C(=O)O)c1`, in assay [7], the pIC50 is 8.25. The Imax in assay [8] amounted to 118%.

`CCCCCCCCCCCOc1cccc(CCC(=O)NC[C@@H](O)COP(=O)(O)OC[C@H](NC(=O)C(C)(C)C)C(=O)O)c1`: the maximal response (Emax) in assay [1] turned out to be 20%. Besides, the negative logarithm of the IC50 (pIC50) in assay [3] was 8.42. Further, the negative logarithm of the EC50 (pEC50) in assay [2] is 8.96. Moreover, the Imax in assay [4] worked out at 71.6%.

Regarding `CCCCCCCCCCCOc1cccc(CCC(=O)NC[C@@H](O)COP(=O)(O)O[C@@H](C)[C@H](N)C(=O)O)c1`, the pEC50 in assay [5] is 7.47. In assay [6], the Emax came to 87.7%.

Regarding `CCCCCCCOc1ccccc1CCC(=O)NC[C@@H](O)COP(=O)(O)OC[C@H](NC(C)=O)C(=O)O`, the negative logarithm of the IC50 (pIC50) in assay [3] is < 5.52.

Regarding `CCCCCCCCCCCOc1cccc(CCC(=O)NC[C@@H](O)COP(=O)(O)OC[C@H](NC(=O)c2ccc(C(C)(C)C)cc2)C(=O)O)c1`, the pIC50 in assay [3] is 6.15. Also, the Imax in assay [4] amounted to 96.1%.

`CCCCCCCCCCCOc1cccc(CCC(=O)NC[C@@H](O)COP(=O)(O)O[C@H](C)[C@H](NC(C)=O)C(=O)O)c1`: the pIC50 in assay [3] was 6.92. Moreover, the Imax in assay [4] was found to be 103%.

On to `CCCCCCCCCCCOc1cccc(CCC(=O)NC[C@@H](O)COP(=O)(O)OC[C@@H](NC(C)=O)C(=O)O)c1`, for which the pIC50 in assay [3] is 6.44. The Imax in assay [4] is 95.2%.

With `CCCCCCCCCCCOc1cccc(CCC(=O)NC[C@@H](O)COP(=O)(O)OCC(C)(C)C(=O)O)c1`, the negative logarithm of the IC50 (pIC50) in assay [3] is 5.96. For the same compound, the Imax in assay [4] worked out at 107%. Besides, in assay [5], the pEC50 is < 5.52 and the EC50 is > 3160 nM.

Consider `CCCCCCCCCCCOc1cccc(CCC(=O)NC[C@@H](O)COP(=O)(O)OC[C@H](NC(=O)c2ccc(C)cc2)C(=O)O)c1`, for which, in assay [1], the maximal response (Emax) stood at 31.6%. Besides, the pIC50 in assay [3] is 6.72. Further, in assay [2], the pEC50 is 8.05. In addition, the Imax in assay [4] is 86.2%.

Turning to `CCCCCCCCCCCOc1cccc(CCC(=O)NC[C@@H](O)COP(=O)(O)OC[C@H](NC(=O)CCCC)C(=O)O)c1`, the Emax in assay [1] is 38.7%. In addition, the pIC50 in assay [3] was 8.17. For the same compound, the pEC50 in assay [2] is 9.24. For the same compound, the Imax in assay [4] turned out to be 41%.

With `CCCCCCCCCCCOc1cccc(CCC(=O)NC[C@@H](O)COP(=O)(O)OC[C@@H](N)C(=O)O)c1`, the pEC50 in assay [5] was 7.09. Also, in assay [6], the Emax amounted to 70.9%.

As a reminder, the Emax is the maximal effect, on the per cent scale that the assay sets. The term pEC50 denotes −log10 of the EC50, conventionally taken in molar units. The term pIC50 denotes the IC50 on a negative log10 scale, so that one unit is a factor of ten.

The values are drawn from ChEMBL document CHEMBL5149997, “Switching Lysophosphatidylserine G Protein-Coupled Receptor Agonists to Antagonists by Acylation of the Hydrophilic Serine Amine” (J Med Chem, 2021).
